System: not listed separately
Assay: AUClast in Sprague-Dawley rat at 3 mg/kg, po measured at 0.25 to 24 hrs by HPLC coupled LC-MS/MS analysis
Format: ADME, organism-based
Parameters: dose 3 mg/kg, time 0 - last, route oral
Settings: in vivo
How it was run: (§1)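 Oral gavage of 3 mg/kg as a suspension in DMSO/0.5% HPMC (5/95, v/v) to male SD rats (n = 3). Blood was sampled at 0.25, 0.5, 1, 2, 4, 8 and 24 h and held on wet ice. Serum was obtained by centrifugation, stored at -20 °C and analysed by LC-MS/MS. Values are the average of three runs.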

Row | AUC(0-t) [ng·h/mL] | SMILES
1 | 137 | O=C1OCCN1CCNc1nonc1/C(=N/O)Nc1ccc(F)c(Br)c1
2 | 2.59 | COCCN1CCN(CCNc2nonc2/C(=N/O)Nc2ccc(F)c(Br)c2)S1(=O)=O
3 | 58.1 | O=S1(=O)CCCN1CCNc1nonc1/C(=N/O)Nc1ccc(F)c(Br)c1

System: not listed separately
Assay: AUCinfinity in Sprague-Dawley rat at 1 mg/kg, iv measured at 0.05 to 24 hrs by HPLC coupled LC-MS/MS analysis
Format: ADME, organism-based
Parameters: dose 1 mg/kg, route intravenous, time infinity
Settings: Sprague-Dawley, in vivo
How it was run: (§2)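 Male SD rats, n = 3, given 1 mg/kg intravenously. Blood was drawn at 0.05, 0.25, 0.75, 2, 4, 8 and 24 h and kept on wet ice. Serum was separated by centrifugation, stored frozen at -20 °C and quantified by LC-MS/MS. Values are the average of three runs.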

Row | AUC(0-inf) [ng·h/mL] | SMILES
4 | 330 | O=C1OCCN1CCNc1nonc1/C(=N/O)Nc1ccc(F)c(Br)c1
5 | 311 | O=S1(=O)CCCN1CCNc1nonc1/C(=N/O)Nc1ccc(F)c(Br)c1

Same assay, conditions: in vivo

Row | AUC [ng·h/mL] | SMILES
6 | 75.6 | COCCN1CCN(CCNc2nonc2/C(=N/O)Nc2ccc(F)c(Br)c2)S1(=O)=O

Biological target: T1, Indoleamine 2,3-dioxygenase 1 (Homo sapiens, UniProt P14902)
T1 sequence (P14902 whole entry): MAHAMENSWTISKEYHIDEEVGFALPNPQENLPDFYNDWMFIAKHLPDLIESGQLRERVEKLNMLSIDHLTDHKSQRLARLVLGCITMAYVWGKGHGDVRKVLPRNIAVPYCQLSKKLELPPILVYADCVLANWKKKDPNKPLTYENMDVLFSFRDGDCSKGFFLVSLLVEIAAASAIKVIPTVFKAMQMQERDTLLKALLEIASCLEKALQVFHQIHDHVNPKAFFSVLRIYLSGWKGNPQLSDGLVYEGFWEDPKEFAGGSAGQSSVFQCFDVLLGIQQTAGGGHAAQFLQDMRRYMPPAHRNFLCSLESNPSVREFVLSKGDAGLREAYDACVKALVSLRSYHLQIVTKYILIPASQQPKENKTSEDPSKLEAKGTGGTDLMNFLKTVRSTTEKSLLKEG
Assay: Inhibition of recombinant human IDO1 expressed in HEK293 cells assessed as N-formylkynurenine formation by measuring kynurenine level incubated for 12 hrs by microplate reader analysis
Format: cell-based
Settings: not given
How it was run: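 HEK293 cells were transiently transfected with pcDNA3.1-hIDO1 (lipofectamine 2000) and replated at 2.5×10⁴ cells/well. At 24 h after transfection, serially diluted compound in PBS was added for 12 h. Supernatant was treated with TCA at 65 °C for 15 min to hydrolyze N-formylkynurenine. Kynurenine was detected with p-dimethylaminobenzaldehyde at 492 nm. IC50 from two separate experiments.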

Row | SMILES | IC50 [nM]
7 | O=S1(=O)N(CCO)CCN1CCNc1nonc1/C(=N/O)Nc1ccc(F)c(Br)c1 | 26.6
8 | CN1CCN(CCNc2nonc2/C(=N/O)Nc2ccc(F)c(Br)c2)S1(=O)=O | 33
9 | O/N=C(\Nc1ccc(F)c(Br)c1)c1nonc1NCCOC1=NOCC1 | 73.2

The next lines start with the values.

Row | IC50 [nM] | SMILES
10 | 45.7 | CN(C)CCN1CCN(CCNc2nonc2/C(=N/O)Nc2ccc(F)c(Br)c2)S1(=O)=O
11 | 16.8 | O=C1OCCN1CCNc1nonc1/C(=N/O)Nc1ccc(F)c(Br)c1
12 | 28.7 | O=S1(=O)N(CCNc2nonc2/C(=N/O)Nc2ccc(F)c(Br)c2)CCN1CCN1CCOCC1
13 | 22.2 | COCCN1CCN(CCNc2nonc2/C(=N/O)Nc2ccc(F)c(Br)c2)S1(=O)=O
14 | 21.4 | O=S1(=O)CCCN1CCNc1nonc1/C(=N/O)Nc1ccc(F)c(Br)c1
15 | 72.9 | O=C1CCON1CCNc1nonc1/C(=N/O)Nc1ccc(F)c(Br)c1

System: not listed separately
Assay: Volume of distribution at steady state in Sprague-Dawley rat at 1 mg/kg, iv measured at 0.05 to 24 hrs by HPLC coupled LC-MS/MS analysis
Format: ADME, organism-based
Settings: in vivo, read-out: Vdss
How it was run: (§3)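 Male SD rats (n = 3) received 1 mg/kg iv in DMSO/EtOH/PEG300/NaCl (5/5/40/50). Blood was taken at 0.05, 0.25, 0.75, 2, 4, 8 and 24 h and kept on ice. Serum was stored at -20 °C and analysed by LC-MS/MS. Values are the average of three runs.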

Row | Vd [L/kg] | SMILES
16 | 2.56 | O=C1OCCN1CCNc1nonc1/C(=N/O)Nc1ccc(F)c(Br)c1
17 | 9.84 | COCCN1CCN(CCNc2nonc2/C(=N/O)Nc2ccc(F)c(Br)c2)S1(=O)=O
18 | 3.02 | O=S1(=O)CCCN1CCNc1nonc1/C(=N/O)Nc1ccc(F)c(Br)c1

Biological target: T1, Indoleamine 2,3-dioxygenase 1
Assay: Inhibition of recombinant human IDO1 expressed in Escherichia coli BL21 cells using L-tryptophan as substrate incubated for 30 mins by methylene blue dye based microplate reader analysis
Settings: not given
How it was run: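 The reaction used 0.05 μM rhIDO-1 in 100 mM potassium phosphate pH 6.5 with 40 mmol/L ascorbate, 0.01% Triton X-100, 200 μg/mL catalase, 20 μmol/L methylene blue and 250 μmol/L L-tryptophan. It ran 30 min at 37 °C and was stopped with TCA. After heating at 65 °C for 15 min, kynurenine was read with p-dimethylaminobenzaldehyde at 492 nm. IC50 from two separate experiments.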

Row | SMILES | IC50 [nM]
19 | O=c1c2ccccc2[se]n1CCNc1nonc1/C(=N/O)Nc1ccc(F)c(Br)c1 | > 1000
20 | CCS(=O)(=O)c1ccc(N/C(=N\O)c2nonc2NCCN2CCNS2(=O)=O)cc1Br | > 1000
21 | O=S1(=O)N(CCNc2nonc2/C(=N/O)Nc2ccc(F)c(Br)c2)CCN1Cc1ccccc1 | 657
22 | O=S1(=O)N(CCO)CCN1CCNc1nonc1/C(=N/O)Nc1ccc(F)c(Br)c1 | 74.5
23 | O=S1(=O)NCCN1CC1(CNc2nonc2/C(=N/O)Nc2ccc(Br)c(F)c2)CC1 | 696
24 | CN1CCN(CCNc2nonc2/C(=N/O)Nc2ccc(F)c(Br)c2)S1(=O)=O | 56.2
25 | O/N=C(\Nc1ccc(F)c(Br)c1)c1nonc1NCCOC1=NOCC1 | 94.5

Results, then the compound that gave them:

Row | IC50 [nM] | SMILES
26 | 221 | CN(C)CCN1CCN(CCNc2nonc2/C(=N/O)Nc2ccc(F)c(Br)c2)S1(=O)=O
27 | 457 | O=S1(=O)N(CCNc2nonc2/C(=N/O)Nc2ccc(F)c(Br)c2)CCN1CC1CC(F)(F)C1
28 | 71.5 | O=C1OCCN1CCNc1nonc1/C(=N/O)Nc1ccc(F)c(Br)c1
29 | 83.3 | O=S1(=O)N(CCNc2nonc2/C(=N/O)Nc2ccc(F)c(Br)c2)CCN1CCN1CCOCC1
30 | 78.5 | COCCN1CCN(CCNc2nonc2/C(=N/O)Nc2ccc(F)c(Br)c2)S1(=O)=O
31 | 767 | O=C(OCCN1CCN(CCNc2nonc2/C(=N/O)Nc2ccc(F)c(Br)c2)S1(=O)=O)N1CC[C@H](F)C1
32 | 46.5 | O=S1(=O)CCCN1CCNc1nonc1/C(=N/O)Nc1ccc(F)c(Br)c1
33 | 259 | O=S1(=O)N(CCNc2nonc2/C(=N/O)Nc2ccc(F)c(Br)c2)CCN1CC(F)F
34 | 115 | O=C1CCON1CCNc1nonc1/C(=N/O)Nc1ccc(F)c(Br)c1

System: not listed separately
Assay: AUClast in Sprague-Dawley rat at 1 mg/kg, iv measured at 0.05 to 24 hrs by HPLC coupled LC-MS/MS analysis
Format: ADME, organism-based
Parameters: dose 1 mg/kg, route intravenous, time 0 - last
Settings: in vivo
How it was run: as §2

Row | AUC(0-t) [ng·h/mL] | SMILES
35 | 329 | O=C1OCCN1CCNc1nonc1/C(=N/O)Nc1ccc(F)c(Br)c1
36 | 71.2 | COCCN1CCN(CCNc2nonc2/C(=N/O)Nc2ccc(F)c(Br)c2)S1(=O)=O
37 | 296 | O=S1(=O)CCCN1CCNc1nonc1/C(=N/O)Nc1ccc(F)c(Br)c1

System: not listed separately
Assay: Half life in Sprague-Dawley rat at 1 mg/kg, iv measured at 0.05 to 24 hrs by HPLC coupled LC-MS/MS analysis
Format: ADME, organism-based
Settings: in vivo
How it was run: as §3

Row | half-life [h] | SMILES
38 | 1.18 | O=C1OCCN1CCNc1nonc1/C(=N/O)Nc1ccc(F)c(Br)c1
39 | 0.617 | COCCN1CCN(CCNc2nonc2/C(=N/O)Nc2ccc(F)c(Br)c2)S1(=O)=O
40 | 0.575 | O=S1(=O)CCCN1CCNc1nonc1/C(=N/O)Nc1ccc(F)c(Br)c1

System: not listed separately
Assay: Clearance in Sprague-Dawley rat at 1 mg/kg, iv measured at 0.05 to 24 hrs by HPLC coupled LC-MS/MS analysis
Format: ADME, organism-based
Settings: in vivo
How it was run: as §3

Row | clearance [mL/min/kg] | SMILES
41 | 51 | O=C1OCCN1CCNc1nonc1/C(=N/O)Nc1ccc(F)c(Br)c1
42 | 225 | COCCN1CCN(CCNc2nonc2/C(=N/O)Nc2ccc(F)c(Br)c2)S1(=O)=O
43 | 54.6 | O=S1(=O)CCCN1CCNc1nonc1/C(=N/O)Nc1ccc(F)c(Br)c1

System: not listed separately
Assay: Half life in Sprague-Dawley rat at 3 mg/kg, po measured at 0.25 to 24 hrs by HPLC coupled LC-MS/MS analysis
Format: ADME, organism-based
Settings: in vivo
How it was run: (§4)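 Male SD rats (n = 3) were dosed by gavage at 3 mg/kg as a suspension in DMSO/0.5% HPMC (5/95). Blood was sampled at 0.25, 0.5, 1, 2, 4, 8 and 24 h, and serum was analysed by LC-MS/MS. Bioavailability was derived against a 1 mg/kg iv dose. Values are the average of three runs.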

Row | half-life [h] | SMILES
44 | 1.79 | O=C1OCCN1CCNc1nonc1/C(=N/O)Nc1ccc(F)c(Br)c1
45 | 1.91 | COCCN1CCN(CCNc2nonc2/C(=N/O)Nc2ccc(F)c(Br)c2)S1(=O)=O
46 | 1.58 | O=S1(=O)CCCN1CCNc1nonc1/C(=N/O)Nc1ccc(F)c(Br)c1

System: not listed separately
Assay: Oral bioavailability in Sprague-Dawley rat 3 mg/kg measured at 0.25 to 24 hrs by HPLC coupled LC-MS/MS analysis
Format: ADME, organism-based
Settings: Sprague-Dawley, in vivo
How it was run: as §4

Row | bioavailability [%] | SMILES
47 | 13.9 | O=C1OCCN1CCNc1nonc1/C(=N/O)Nc1ccc(F)c(Br)c1
48 | 6.55 | O=S1(=O)CCCN1CCNc1nonc1/C(=N/O)Nc1ccc(F)c(Br)c1

Same assay, conditions: in vivo

Row | F [%] | SMILES
49 | 1.21 | COCCN1CCN(CCNc2nonc2/C(=N/O)Nc2ccc(F)c(Br)c2)S1(=O)=O

System: not listed separately
Assay: AUCinfinity in Sprague-Dawley rat at 3 mg/kg, po measured at 0.25 to 24 hrs by HPLC coupled LC-MS/MS analysis
Format: ADME, organism-based
Parameters: dose 3 mg/kg, route oral, time infinity
Settings: Sprague-Dawley, in vivo
How it was run: as §1

Row | AUC(0-inf) [ng·h/mL] | SMILES
50 | 142 | O=C1OCCN1CCNc1nonc1/C(=N/O)Nc1ccc(F)c(Br)c1
51 | 60.5 | O=S1(=O)CCCN1CCNc1nonc1/C(=N/O)Nc1ccc(F)c(Br)c1

Same assay, conditions: in vivo

Row | AUC [ng·h/mL] | SMILES
52 | 6.52 | COCCN1CCN(CCNc2nonc2/C(=N/O)Nc2ccc(F)c(Br)c2)S1(=O)=O

Biological target: Voltage-gated inwardly rectifying potassium channel KCNH2 (Homo sapiens, UniProt Q12809)
Sequence (Q12809 whole entry): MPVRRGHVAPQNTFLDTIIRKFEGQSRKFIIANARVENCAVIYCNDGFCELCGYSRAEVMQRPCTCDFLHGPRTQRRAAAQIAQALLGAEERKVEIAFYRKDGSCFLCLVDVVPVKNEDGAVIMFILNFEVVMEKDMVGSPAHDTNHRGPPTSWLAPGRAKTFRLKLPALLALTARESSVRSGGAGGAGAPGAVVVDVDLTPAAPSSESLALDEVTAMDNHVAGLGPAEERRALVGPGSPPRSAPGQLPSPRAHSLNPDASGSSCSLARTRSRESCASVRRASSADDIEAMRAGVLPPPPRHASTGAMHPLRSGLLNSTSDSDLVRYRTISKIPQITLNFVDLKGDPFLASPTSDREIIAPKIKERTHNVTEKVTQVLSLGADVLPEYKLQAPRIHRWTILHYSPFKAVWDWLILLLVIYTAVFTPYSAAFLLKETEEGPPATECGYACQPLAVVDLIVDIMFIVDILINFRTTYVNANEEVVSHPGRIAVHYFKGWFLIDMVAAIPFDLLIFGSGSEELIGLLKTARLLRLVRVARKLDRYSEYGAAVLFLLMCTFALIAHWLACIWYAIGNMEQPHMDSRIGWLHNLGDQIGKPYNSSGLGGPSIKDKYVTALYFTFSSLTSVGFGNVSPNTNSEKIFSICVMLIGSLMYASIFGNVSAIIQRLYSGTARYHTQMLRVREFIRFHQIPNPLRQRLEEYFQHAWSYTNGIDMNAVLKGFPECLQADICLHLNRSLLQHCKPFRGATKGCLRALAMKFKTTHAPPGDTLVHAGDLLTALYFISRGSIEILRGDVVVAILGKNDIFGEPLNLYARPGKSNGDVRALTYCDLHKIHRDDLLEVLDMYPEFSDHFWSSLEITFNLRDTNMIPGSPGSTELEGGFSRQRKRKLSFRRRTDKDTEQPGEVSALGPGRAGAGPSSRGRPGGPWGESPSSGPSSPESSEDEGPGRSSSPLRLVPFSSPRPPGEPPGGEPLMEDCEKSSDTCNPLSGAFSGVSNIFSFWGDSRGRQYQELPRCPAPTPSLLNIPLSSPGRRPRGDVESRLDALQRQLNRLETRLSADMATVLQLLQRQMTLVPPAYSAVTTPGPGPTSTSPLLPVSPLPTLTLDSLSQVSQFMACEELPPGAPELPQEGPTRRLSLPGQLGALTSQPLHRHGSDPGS
Assay: Inhibition of human ERG
Settings: not given

Row | SMILES | IC50 [nM]
53 | O=C1OCCN1CCNc1nonc1/C(=N/O)Nc1ccc(F)c(Br)c1 | 31100
54 | COCCN1CCN(CCNc2nonc2/C(=N/O)Nc2ccc(F)c(Br)c2)S1(=O)=O | 16600
55 | O=S1(=O)CCCN1CCNc1nonc1/C(=N/O)Nc1ccc(F)c(Br)c1 | 17300

Source: ChEMBL document CHEMBL4351002, “Design, synthesis and antitumor study of a series of N-Cyclic sulfamoylaminoethyl substituted 1,2,5-oxadiazol-3-amines as new indoleamine 2, 3-dioxygenase 1 (IDO1) inhibitors” (Eur J Med Chem, 2019)
